Source: ChEMBL document CHEMBL4321877, “Development of Novel N-hydroxypyridone Derivatives as Potential Anti-Ischemic Stroke Agents” (J Med Chem, 2020)
Values after ≈ are worked out from the molar mass of the structure shown. Active and inactive are the calls of the source. The calls are words filed in the database; no cut-off is given here.

How the values were obtained:
[1] = Permeability of the compound incubated for 10 hrs by PAMPA; assay type: ADME; settings: read-out: permeability
[2] = Antioxidant activity assessed as trolox equivalent of AAPH radical scavenging activity measured every min for 180 mins by ORAC-FL assay; assay type: functional
[3] = system: SH-SY5Y; test: Neuroprotective activity against oxygen-glucose deprivation-induced toxicity in human SH-SY5Y cells assessed as cell viability at 1 uM preincubated for 2 hrs followed by OGD-challenge and measured after 24 hrs by MTT assay (reference value: 54.92 +/- 2.12%); assay type: functional; settings: read-out: Activity
[4] = system: SH-SY5Y; test: Neuroprotective activity against oxygen-glucose deprivation-induced toxicity in human SH-SY5Y cells assessed as cell viability at 10 uM preincubated for 2 hrs followed by OGD-challenge and measured after 24 hrs by MTT assay (reference value: 54.92 +/- 2.12%); assay type: functional; settings: read-out: Activity
[5] = Solubility of the compound in […] incubated for 24 hrs by HPLC analysis; assay type: physicochemical
[6] = system: SH-SY5Y; test: Cytotoxicity against human SH-SY5Y cells assessed as reduction in cell viability at 10 uM measured after 24 hrs by MTT assay; assay type: cell-based
Procedure, shortened: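 SH-SY5Y cells (1:1 MEM/F12, 10% FBS) seeded 3 × 10^4 cells/well, grown 24 h, then exposed without insult for 24 h to 1.56–100 µM or to 1 and 10 µM (DMSO stock diluted in medium). MTT read at 490 nm; viability as % of untreated control.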

[7] = system: SH-SY5Y; test: Neuroprotective activity against oxygen-glucose deprivation-induced toxicity in human SH-SY5Y cells assessed as cell viability at 2 uM preincubated for 2 hrs followed by OGD-challenge and measured after 24 hrs by MTT assay (reference value: 54.92 +/- 2.12%); assay type: functional; settings: read-out: Activity
[8] = system: SH-SY5Y; test: Neuroprotective activity against oxygen-glucose deprivation-induced toxicity in human SH-SY5Y cells assessed as cell viability at 4 uM added immediately before OGD-challenge and measured after 24 hrs by MTT assay (reference value: 54.23 +/- 4.48%)
[9] = system: SH-SY5Y; test: Neuroprotective activity against oxygen-glucose deprivation-induced toxicity in human SH-SY5Y cells assessed as cell viability at 1 uM preincubated for 2 hrs followed by OGD-challenge and measured after 24 hrs by MTT assay (reference value: 54.23 +/- 4.48%); assay type: functional; settings: read-out: Activity
[10] = Metal chelating activity of the compound assessed as formation of ferric-compound complex by measuring change in color at 60 uM after 15 mins using ammonium iron citrate solution by UV-vis spectrophotometric method
[11] = Metal chelating activity of the compound assessed as formation of ferric-compound complex by measuring change in color at 60 uM after 15 mins using FeSO4 solution by UV-vis spectrophotometric method
[12] = Metal chelating activity of the compound assessed as formation of ferrous-compound complex at 60 uM after 15 mins using ammonium iron(II) sulfate solution by UV-vis spectrophotometric method
[13] = Metal chelating activity of the compound assessed as formation of ferric-compound complex at 60 uM after 15 mins using ammonium iron citrate solution by UV-vis spectrophotometric method
[14] = Metal chelating activity of the compound assessed as formation of ferric-compound complex at 60 uM after 15 mins using FeCl3 solution by UV-vis spectrophotometric method
[15] = system: SH-SY5Y; test: Neuroprotective activity against oxygen-glucose deprivation-induced toxicity in human SH-SY5Y cells assessed as cell viability at 4 uM preincubated for 2 hrs followed by OGD-challenge and measured after 24 hrs by MTT assay (reference value: 54.92 +/- 2.12%); assay type: functional; settings: read-out: Activity
[16] = Metal chelating activity of the compound assessed as formation of ferric-compound complex at 60 uM after 15 mins using ammonium iron citrate solution by UV-vis spectrophotometric method
[17] = Metal chelating activity of the compound assessed as formation of ferric-compound complex at 60 uM after 15 mins using FeSO4 solution by UV-vis spectrophotometric method
[18] = system: SH-SY5Y; test: Neuroprotective activity against oxygen-glucose deprivation-induced toxicity in human SH-SY5Y cells assessed as increase in cell viability preincubated for 2 hrs followed by OGD-challenge and measured after 24 hrs by MTT assay; assay type: functional, cell-based
[19] = system: HT-22; test: Neuroprotective activity against glutamate-induced cell death in mouse HT22 cells assessed as increase in cell viability up to 4 uM preincubated for 2 hrs followed by glutamate-challenge and measured after 24 hrs by MTT assay; assay type: functional, cell-based
Procedure, shortened: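 HT22 mouse hippocampal cells (DMEM, 10% FBS) seeded 5×10^4 cells/ml and grown 12 h. Compound added for 2 h, then 10 mM L-glutamic acid hydrochloride for 24 h. Viability by MTT at 490 nm as % of control; mean ± SD, n = 3.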

[20] = system: Rattus norvegicus; test: Neuroprotective activity in Sprague-Dawley rat model of middle cerebral artery occlusion-induced ischemia-reperfusion injury assessed as reduction in disease severity score at 3 mg/kg, iv measured 24 hrs post-reperfusion; assay type: functional, organism-based
Procedure, shortened: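 Male Sprague-Dawley rats anesthetized with chloral hydrate (400 mg/kg i.p.); left MCA occluded by intraluminal nylon suture for 2 h, then withdrawn. Compound in 0.9% saline given by tail vein immediately after reperfusion; body temperature held at 37.0 ± 0.5 °C. mNSS scored 24 h later; n = 15–18, mean ± SEM.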

[21] = system: SH-SY5Y; test: Neuroprotective activity against oxygen-glucose deprivation-induced toxicity in human SH-SY5Y cells assessed as cell viability at 10 uM preincubated for 2 hrs followed by OGD-challenge and measured after 24 hrs by MTT assay (reference value: 49.91%); assay type: functional; settings: read-out: Activity
[22] = system: SH-SY5Y; test: Neuroprotective activity against oxygen-glucose deprivation-induced toxicity in human SH-SY5Y cells assessed as cell viability at 1 uM preincubated for 2 hrs followed by OGD-challenge and measured after 24 hrs by MTT assay (reference value: 49.91%); assay type: functional; settings: read-out: Activity

| SMILES | viability at 1 µM [3] [%] | viability at 10 µM [4] [%] | other results |
| --- | --- | --- | --- |
| Cc1cc(=O)n(O)c(C2CCCCC2)c1Br | 81 | 63.2 | Papp at 10 h [1]: 3.97 ×10⁻⁶ cm/s; Activity [2]: inactive |
| Cc1cc(C2CCCCC2)n(O)c(=O)c1 [CICLOPIROX] | 70.1 | 69.8 | Papp at 10 h [1]: 8.17 ×10⁻⁶ cm/s; solubility at 24 h [5]: 1430 µg/mL (≈ 6.9 mM); Activity [6]: Toxic |
| O=c1cccc(C2CCCCC2)n1O | 51.8 | 76.6 |  |
| Cc1cc(C2CCCCC2)n(O)c(=O)c1CNC1CCCC1 | 67 | 61.9 | Papp at 10 h [1]: 3.89 ×10⁻⁶ cm/s; Activity [2]: inactive; Activity [6]: Toxic |
| Cc1cc(C)n(O)c(=O)c1 [METIPIROX] | 55.8 | 18.3 |  |
| O=c1c2ccccc2cc(C2CCCCC2)n1O | 78.5 | 61.6 | Papp at 10 h [1]: 4.43 ×10⁻⁶ cm/s; Activity [2]: inactive |
| Cc1cc(C2CCCCC2)n(O)c(=O)c1C=O | 54.8 | 56.5 |  |
| C#CCNCc1c(C)cc(C2CCCCC2)n(O)c1=O | 63.6 | 61.6 |  |
| Cc1cc(Cc2ccccc2)n(O)c(=O)c1 | 46.5 | 76.8 |  |
| COC(=O)COn1c(C2CCCCC2)cc(C)cc1=O | 49.9 | 56.4 |  |
| Cc1cc(CC(C)C)n(O)c(=O)c1 | 47.7 | 73.3 |  |
| CCCCCCCCCc1cc(C)cc(=O)n1O | 53 | 42.5 |  |
| Cc1cc(C2CC2)n(O)c(=O)c1 | 58.8 | 62.8 |  |
| Cc1cc(C2CCCCC2)n(O)c(=O)c1CNc1ccccc1 | 56.8 | 75.5 |  |
| CCCCCc1cc(C)cc(=O)n1O | 63.5 | 62 |  |
| Cc1cc(C2CCCCCC2)n(O)c(=O)c1 | 71 | 38.4 | Papp at 10 h [1]: 4.42 ×10⁻⁶ cm/s; Activity [2]: inactive; Activity [6]: Toxic; viability at 2 µM [7]: > 80% |

| SMILES | viability at 1 µM [3] [%] | viability at 10 µM [4] [%] | other results |
| --- | --- | --- | --- |
| Cc1cc(C2CCCCC2)n(O)c(=O)c1I | 76.3 | 55.1 | Papp at 10 h [1]: 7.65 ×10⁻⁶ cm/s; Activity (umolequiv/umol) [2]: 0.2; viability at 2 µM [7]: > 80% |
| Cc1cc(C2CCCCC2)n(O)c(=O)c1Cl | 63.4 | 57.1 |  |
| Cc1cc(C2CCCCC2)n(OCC(=O)O)c(=O)c1 | 56 | 55.9 |  |
| Cc1cc(C2CCCCC2)n(O)c(=O)c1Br | 62.9 | 59.9 |  |
| CCCc1cc(C)cc(=O)n1O | 47 | 64 |  |
| Cc1cc(C2CCC2)n(O)c(=O)c1 | 46 | 71.2 |  |
| Cc1cc(C2CCCC2)n(O)c(=O)c1 | 52.4 | 70.7 |  |
| CNCc1c(C)cc(C2CCCCC2)n(O)c1=O | 60.9 | 67.5 |  |
| CCc1cc(C2CCCCC2)n(O)c(=O)c1 | 69.8 | 67.3 | Papp at 10 h [1]: 4.53 ×10⁻⁶ cm/s; Activity [2]: inactive |
| CCCNCc1c(C)cc(C2CCCCC2)n(O)c1=O | 61 | 68 |  |
| CCCCCCCNCc1c(C)cc(C2CCCCC2)n(O)c1=O |  |  | viability at 4 µM [8]: 87.2%; viability at 1 µM [9]: 60% |
| Cc1cc([C@H]2C[C@H]3CC[C@@H]2C3)n(O)c(=O)c1 | 70.6 | 64.5 | Activity [10]: Active; Activity [11]: Active; Activity [12]: Active; Papp at 10 h [1]: 7.5 ×10⁻⁶ cm/s; Activity [13]: Active; solubility at 24 h [5]: 1220 µg/mL (≈ 5.56 mM); Activity [14]: Active; viability at 4 µM [15]: > 80%; Activity (umolequiv/umol) [2]: 1.13; Activity [16]: Active; Activity [6]: Toxic; Activity [17]: Active; viability at 2 µM [7]: > 80% |
| CCCCCCCc1cc(C)cc(=O)n1O | 71.7 | 58.5 | Activity [18]: inactive |
| Cc1cc(C2CCCCC2)n(O)c(=O)c1CNC(C)C | 61 | 65.2 |  |
| Cc1cc(C2CCCCC2)n(O)c(=O)c1 |  |  | Activity [10]: Active; Activity [11]: Active; Activity [19]: Active; Activity [12]: Active; Activity [13]: Active; Activity [14]: Active; Activity [20]: Active; Activity (umolequiv/umol) [2]: 0.52; Activity [16]: Active; Activity [17]: Active |
| CCOn1c(C2CCCCC2)cc(C)cc1=O |  |  | viability at 10 µM [21]: 43.9%; viability at 1 µM [22]: 46.3%; Activity [16]: inactive; Activity [17]: inactive |
